# High-throughput results deposited in PubChem by several laboratories.
# The list is not random: actives were taken first. Their share in the collection is about 1.9%.
# MT stabilizer: microtubule stabilization, imaging screen; 0.83% of 200,000 active; % tubulin-high responders, % at 10 µM; HeLa tubulin immunostaining HCS, 24 h; share of cells brighter than vehicle mean+2SD;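 active = plate Z-score above 3 for both tubulin-high and condensed-nucleus cell shares, with cell loss under 80%, at 10 µM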;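 note: anti alpha tubulin signal scored within the nucleus-defined area of each cell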
# Ins promoter up: MIN6 insulin promoter up-regulation | MIN6 insulin promoter-GFP reporter, high-content imaging; active compounds read high | AID 1625 | z-score at 5 µM | 0.3% of 190,000 active;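 active = z-score above 3 at 5 µM with at least 500 cells counted in the well; inconclusive = wells under 500 cells, flagged as cytotoxic or low count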
# TbHK1 inh: T. brucei hexokinase 1 inhibition; AID 1430; recombinant TbHK1, G6PDH-coupled NADH A340; 0.11% of 220,000 active; inhibition, % at 10 µM;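 active = inhibition of 50% or more in the single-dose primary screen; inactive = inhibition below 50%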
# b-catenin transl: modulators of beta-catenin nuclear translocation | HeLa beta-catenin nuclear translocation, immunofluorescence imaging | 0.3% of 190,000 active | nuclear translocation activity, % at 5 µM;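 active = nuclear translocation activity above 50% at 5 µM, with a well cell count of 50 or more; inconclusive = wells under 50 cells across six images, flagged as toxic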;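 note: per-cell ratio of nuclear to cytoplasmic median beta-catenin stain intensity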
#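 Signal – beta-catenin immunofluorescence imaging with DAPI · Test system – human HeLa cell line · Dosing – 5 µM primary single dose, 0.1% DMSO, 0.02–20 µM confirmation series · Measure – % activation, nuclear-to-cytoplasmic median beta-catenin signal ratio per cell · Incubation – 24 h compound exposure at 37°C, 5% CO2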
# Autophagy HCS: autophagy modulation, high-content screen; MEF GFP-LC3 puncta imaging; test concentration mostly 10 µM; calls only at 10 µM (by protocol); 0.98% of 190,000 active; AID 463193;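 active = percentage of spot-positive cells more than 3 SD above its plate mean, without a fluorescence outlier flag or 80% toxicity; inconclusive = no clear call, values can overlap the other calls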
# A number is an active result; . = inactive; ? = inconclusive; / = not tested or not shown; + = active, no number.
SMILES,MT stabilizer,Ins promoter up,TbHK1 inh,b-catenin transl,Autophagy HCS
Cc1ccc(Oc2ccc(S(=O)(=O)N3CCOCC3)cc2C(N)=O)c(-n2nc3ccccc3n2)c1,27.4,.,.,.,.
CCOc1ccccc1CNC(=O)CCCc1cn(C)c2ccccc12,.,.,.,.,+
Nc1nc(-c2ccc(Cl)cc2)c(N=Nc2ccc(S(=O)(=O)N3CCOCC3)cc2)s1,.,3.8,.,/,.
COCCNC(=O)/C(C#N)=C/C=C/c1ccccc1[N+](=O)[O-],.,.,.,.,.
O=C(Nc1cccn(Cc2c(F)cccc2Cl)c1=O)NC1CCCCC1,16.9,.,.,.,.
O=C(CN1CCCC1)Nc1ccc(-c2nc3cc(NC(=O)CN4CCCC4)ccc3o2)cc1,.,.,.,/,+
CC(C)(C)NC(=O)C(c1cccs1)N(C(=O)c1csnn1)c1ccccc1F (configuration not stated),.,.,.,.,.
O=C1CC(C(=O)NC2CCCCC2)C2(CCCCC2)O1 (configuration not stated),.,.,.,.,.
O=C(CSCc1ccco1)Nc1cc(C(F)(F)F)ccc1N1CCOCC1,.,.,.,.,+
Cc1ccc2c(CC(=O)NCc3ccco3)coc2c1C,41.3,.,.,113.8,.
COc1ccc(-c2[nH]n(-c3ccc([N+](=O)[O-])cc3)c(=O)c2C=NCCN2CCNCC2)cc1,.,.,.,.,.
CN1/C(=C\C=C2/C(=O)Oc3ccccc3C2=O)C(C)(C)c2ccccc21,.,/,.,.,+
Cc1cc(C)c2nc(C)cc(Nc3ccc(C(=O)N(C)C)cc3)c2c1,/,.,.,.,/
Cc1ccc(C)c(N2CCN(c3ccncc3N)CC2)c1,/,.,.,.,/
Brc1cnc2nc(SCc3nc4ccccc4[nH]3)[nH]c2c1,/,.,.,.,/
O=C(COc1ccc(Cl)cc1)NCc1nnc(SCC(=O)NC2CCCCC2)o1,.,3.3,.,.,.
O=C1NC(c2cccs2)Nc2ccccc21 (configuration not stated),.,.,.,.,.
Cc1ccc(NC(=O)c2ccccc2[N+](=O)[O-])nc1,.,.,.,.,.
COc1ccccc1CN(C)CC(=O)NC1CCCc2ccccc21 (configuration not stated),.,.,.,.,.
COc1ccc(Cl)cc1NS(=O)(=O)c1ccc(OC)c(OC)c1,.,.,.,.,.
Cc1cc(-c2ccccc2C(=O)NC2CCCCC2)on1,/,.,.,.,/
Cc1ccc(S(=O)(=O)Nc2ncc(C(F)(F)F)cc2Cl)cc1,.,.,.,.,.
COc1ccc(N2CCN(C(=O)c3ccc(CS(=O)(=O)c4ccc(OC)cc4)o3)CC2)cc1,.,.,.,/,.
CC1(C)CC(=O)C2=C(C1)C(c1cn(-c3ccccc3)nc1-c1ccccc1)C(C#N)=C(N)O2 (configuration not stated),.,.,.,.,.
O=C(COc1ccc(Cl)cc1)NCc1nnc(SCC(=O)Nc2ccccc2)o1,.,.,.,/,.
SMILES,MT stabilizer,Ins promoter up,TbHK1 inh,b-catenin transl,Autophagy HCS
CCC(c1nnnn1C1CCCC1)N(Cc1cccs1)Cc1cc2cc(C)ccc2[nH]c1=O (configuration not stated),35.5,.,.,91.1,.
COC(=O)C1C(=O)c2c(n[nH]c2C)CC1(C)C (configuration not stated),.,.,.,.,.
CN(Cc1ccccc1)S(=O)(=O)c1ccc(NC(=S)NC(=O)C2CCCC2)cc1,28.4,.,.,.,.
O=C(Nc1cccn(Cc2cccc(F)c2)c1=O)NC1CCCCC1,.,.,.,.,.
Cc1c(C(=O)Nc2ccc(Cl)cc2)c2ccccn2c1C(=O)c1ccc(F)cc1,.,.,.,/,+
Cc1ccc(OCC(=O)Nc2ccc(Cl)cc2)c(-n2nc3ccccc3n2)c1,.,.,.,.,+
O=C1c2ccccc2C(=O)N1c1ccc(-c2nc3ccccc3o2)cc1,.,.,.,.,+
C/C(=N\Nc1nc2ccc(Cl)cc2o1)c1ccccc1,/,.,.,.,/
Cc1cc(C)n2nc(/C(C#N)=C/c3ccccn3)c(C#N)c2n1,.,.,.,.,.
CC(NCC(=O)Nc1cc(S(=O)(=O)N2CCCCCC2)ccc1Cl)c1ccccc1 (configuration not stated),.,.,.,.,.
Cc1ccc(NC(=O)c2ccc(Cl)cc2[N+](=O)[O-])nc1,36,.,.,.,.
CC(=O)NC1C(Oc2ccccc2C)OC(CO)C(O)C1O (configuration not stated),.,/,.,.,.
Cc1ccc(CNC(=O)c2ccccc2NC(=O)CSc2nnnn2C)cc1,.,.,.,.,+
O=C(Nc1ccncc1)C1CCCN(S(=O)(=O)c2cccc3cccnc23)C1 (configuration not stated),21.8,/,.,88.4,/
Cc1ccccc1OCC(=O)OC1CCN(C)CC1,.,8.6,.,.,.
COc1ccc(OC)c(NC(=O)c2ccccc2SC)c1,.,.,.,.,.
Cc1cccc(N2CCN(C(=O)c3ccc4c(c3)OCCO4)CC2C)c1 (configuration not stated),13.0,.,.,.,.
COc1cccc(/C=C/C(=O)c2ccc(NC3=NCCCS3)cc2)c1,16,.,.,.,.
COc1cc(C(=O)NCCN2CCCC2)cc(OC)c1OC,.,.,.,.,+
N#CC1=C(SCC(=O)c2ccc(Cl)cc2)NC2=C(C(=O)CCC2)C1c1ccco1 (configuration not stated),/,.,/,83.2,/
CC(C)(C)n1nc2c(c1NC(=O)c1ccco1)CS(=O)C2 (configuration not stated),.,.,.,.,.
COCCNC(=O)Cn1nc(C)c([N+](=O)[O-])c1C,.,.,.,.,.
FC(F)(F)c1ccc2c(c1)C1C=CCC1C(c1ccncc1)N2 (configuration not stated),.,.,.,.,.
COc1ccc(OC)c(NS(=O)(=O)c2ccc(Cl)s2)c1,.,/,.,.,.
Cc1cccc2sc(NNC(=O)c3ccc4c(c3)OCCO4)nc12,.,3.4,.,.,.
SMILES,MT stabilizer,Ins promoter up,TbHK1 inh,b-catenin transl,Autophagy HCS
CC(C)c1ccc(C2C3=C(COC3=O)Nc3cc4c(cc32)OCO4)cc1 (configuration not stated),.,.,.,74,.
CCOc1ccccc1C(=O)Nc1cc(OC)ccc1OC,.,.,.,.,+
O=C(O)c1cccc(CSc2n[nH]c(-c3ccc(Cl)cc3Cl)n2)c1,.,.,.,.,.
O=C(NNc1ncc(C(F)(F)F)cc1Cl)c1c(Cl)cccc1Cl,21,.,.,/,+
O=C(/C=C/c1ccco1)NC(=S)Nc1ccccc1N1CCCC1,.,3.08,.,.,.
NC(=S)N/N=C1\CCSc2ccc(Cl)cc21,/,.,.,.,/
